By pIC50 is commonly meant −log10 of the IC50, conventionally taken in molar units. One may read the GI50 as the concentration at which growth is held to half of that of the control. A high value points to lower sensitivity of the cells.

Structures are written as SMILES. pIC50: −log10 of the molar value.

The source of these data is ChEMBL document CHEMBL4219224, “Structure based drug design and in vitro metabolism study: Discovery of N-(4-methylthiophenyl)-N,2-dimethyl-cyclopenta[d]pyrimidine as a potent microtubule targeting agent” (Bioorg Med Chem, 2018).

Series [1] can be described thus: Inhibition of bovine brain tubulin polymerization assessed as reduction in tubulin assembly pretreated for 15 mins followed by GTP addition by spectrophotometric method. Also on record: species or system Bos taurus. Summed up: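 Placed on ice, then 0.4 mM GTP (final) added. Turbidity read at 350 nm after a jump from 0 °C to 30 °C.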
The subject of the next series is A549. Put plainly: Growth inhibition of human A549/ATCC cells incubated for 48 hrs by sulforhodamine B assay. It is filed as functional. The following applies: A549, 48 h. Background: In SRB staining, fixed cells bind dye roughly in proportion to their protein.
A further series concerns HOP-92. Put plainly: Growth inhibition of human HOP92 cells incubated for 48 hrs by sulforhodamine B assay. It is filed as functional. The following applies: HOP-92, 48 h.
In the next series the test system is NCI-H226. The experiment in a line: Growth inhibition of human NCI-H226 cells incubated for 48 hrs by sulforhodamine B assay. The class given is functional. The settings on record: NCI-H226, 48 h.
Another series relates to NCI-H322M. Put plainly: Growth inhibition of human NCI-H322M cells incubated for 48 hrs by sulforhodamine B assay. The class given is functional.
For the next series, the system named is SF-539. Put plainly: Growth inhibition of human SF539 cells incubated for 48 hrs by sulforhodamine B assay. The class given is functional. The following applies: SF-539, 48 h.
For another series, the system named is CAKI-1. Put plainly: Growth inhibition of human Caki1 cells incubated for 48 hrs by sulforhodamine B assay. The class given is functional. The settings on record: CAKI-1, 48 h.
The next series deals with SN12C. The experiment in a line: Growth inhibition of human SN12C cells incubated for 48 hrs by sulforhodamine B assay. It is filed as functional.
The next series relates to HCT-116. The experiment in a line: Growth inhibition of human HCT116 cells incubated for 48 hrs by sulforhodamine B assay. The settings on record: HCT-116, 48 h. The class given is functional.
In another series the test system is HCT-15. Put plainly: Growth inhibition of human HCT15 cells incubated for 48 hrs by sulforhodamine B assay. The class given is functional. The settings on record: HCT-15, 48 h.
The subject of another series is SW-620. Put plainly: Growth inhibition of human SW620 cells incubated for 48 hrs by sulforhodamine B assay. It is filed as functional. The settings on record: SW-620, 48 h.
The next series has as its system OVCAR-5. Put plainly: Growth inhibition of human OVCAR5 cells incubated for 48 hrs by sulforhodamine B assay. The class given is functional. The following applies: OVCAR-5, 48 h.
The next series concerns M14. Put plainly: Growth inhibition of human M14 cells incubated for 48 hrs by sulforhodamine B assay. It is filed as functional. The following applies: M14, 48 h.
A further series concerns MDA-MB-435. Put plainly: Growth inhibition of human MDA-MB-435 cells incubated for 48 hrs by sulforhodamine B assay. The settings on record: MDA-MB-435, 48 h. The class given is functional.
The test system of a further series is UACC-62. The experiment in a line: Growth inhibition of human UACC62 cells incubated for 48 hrs by sulforhodamine B assay. The following applies: UACC-62, 48 h. The class given is functional.
The next series has as its system PC-3. Put plainly: Growth inhibition of human PC3 cells incubated for 48 hrs by sulforhodamine B assay. The settings on record: PC-3, 48 h. It is filed as functional.
The next series deals with DU-145. Put plainly: Growth inhibition of human DU145 cells incubated for 48 hrs by sulforhodamine B assay. It is filed as functional. The settings on record: DU-145, 48 h.
A further series concerns Hs-578T. The experiment in a line: Growth inhibition of human Hs578T cells incubated for 48 hrs by sulforhodamine B assay. It is filed as functional.
The test system of a further series is BT-549. The experiment in a line: Growth inhibition of human BT549 cells incubated for 48 hrs by sulforhodamine B assay. It is filed as functional. The following applies: BT-549, 48 h.
The test system of another series is CCRF-CEM. Put plainly: Growth inhibition of human CCRF-CEM cells incubated for 48 hrs by sulforhodamine B assay. The class given is functional.
The test system of the next series is HL-60(TB). The experiment in a line: Growth inhibition of human HL-60(TB) cells incubated for 48 hrs by sulforhodamine B assay. The class given is functional. The settings on record: HL-60, 48 h.
Series [2] can be described thus: Stability in human liver microsome assessed as parent compound remaining at 20 uM after 60 mins in presence of NADPH by LC-MS/MS analysis. It is filed as ADME. The following applies: liver microsomes, read-out: Stability. An outline of the steps:
(§1)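 Human liver microsomes (both genders; 1.0 mg/mL) in 100 mM PBS pH 7.4 with 3 mM MgCl2 and 10 mM NADPH, preincubated at 37 °C. Reaction started with compound at 20 μM final (from DMSO stock); propranolol 5 μM as control. Aliquots at 0 and 60 min quenched in ice-cold ACN. Analysed by LC/MS/MS on a C18 column, 5–75% B gradient over 30 min, ESI.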

Series [3] can be described thus: Retention time of the compound in human liver microsomes at 20 uM by LC-MS/MS analysis. The class given is ADME, microsome. Summed up: as §1
Background: Liver microsomes are a subcellular fraction often used to study metabolism.

The next series has as its system MDA-MB-435 (human). The experiment in a line: Antiproliferative activity against human MDA-MB-435 cells by SRB assay.

With `CSc1ccc(N(C)c2nc(C)nc3c2CCC3)cc1`, the pIC50 is 5.89 in series [1] and 8.34 in the series with MDA-MB-435 (human). In addition, the GI50 was below 10 nM in the series with A549; below 10 nM with HOP-92; below 10 nM in the series with NCI-H226; above 10000 nM in the series on NCI-H322M; below 10 nM in the series on SF-539; below 10 nM in the series with CAKI-1. In addition, the concentration for 50% growth inhibition (GI50) in the series with SN12C is below 10 nM; with HCT-116, below 10 nM; with HCT-15, below 10 nM; with SW-620, below 10 nM; with OVCAR-5, above 10000 nM; in the series with M14 it was below 10 nM. Also, the GI50 in the series on MDA-MB-435, with UACC-62, with PC-3, with DU-145, with Hs-578T and with BT-549 was below 10 nM each time. The GI50 with CCRF-CEM and with HL-60(TB) was below 10 nM each time. Further, the remaining at 1 h, 20 µM in series [2] was 46.4%. For the same compound, the Retention_time in series [3] amounted to 17.4 min.
